Legend:
MT4 [1] = experiment: Ratio of CC50 to that of EC50; type: functional, Homo sapiens
Method in brief: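 Selectivity index is calculated as CC50/EC50. Both values come from the parallel MT-4 assays: cell viability for CC50 and protection from HIV-1-induced cytopathic effect for EC50.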

MT4 [2] = experiment: Concentration required to reduce HIV-1-induced cytopathic effect in MT-4 cells; type: functional, cell-based; details: Homo sapiens
Method in brief: (§1)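 MT-4 cells infected with HIV-1. The read-out is protection against virus-induced cytopathic effect. EC50 is the concentration giving a 50% reduction of the cytopathic effect. Uninfected MT-4 cytotoxicity was run in parallel.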

MT4 [3] = experiment: Cytotoxic concentration required to reduce MT-4 cell viability; type: functional; details: Homo sapiens
Method in brief: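 Viability of MT-4 cells was measured with compound alone, in parallel with the HIV-1 cytopathic-effect assay. CC50 is the concentration reducing MT-4 cell viability by 50%.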

[4] = biological target: Human immunodeficiency virus type 1 reverse transcriptase (Human immunodeficiency virus 1, UniProt Q72547); experiment: Concentration required to inhibit in vitro RNA-dependent DNA polymerase activity of reverse transcriptase
Method in brief: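 Recombinant HIV-1 RT. RNA-dependent DNA polymerase activity was measured in vitro. IC50 is the concentration inhibiting this polymerase activity by 50%.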

MT4 [5] = experiment: Concentration required to reduce HIV-1-induced cytopathic effect in MT-4 cells; NA = not active; type: functional, cell-based, Homo sapiens; method in brief: as §1
CCRF-CEM [6] = experiment: Concentration required to protect CEM cells against Mutant E138K Strain; type: functional, cell-based; details: Homo sapiens
Method in brief: (§2)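 CEM cell cultures were infected with mutant HIV-1 strains, each carrying a single NNRTI-resistance mutation in RT. EC50 is the concentration protecting CEM cells against HIV-induced cytopathogenicity by 50%.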

MT4 [7] = experiment: Compound was tested for inhibition of the cytopathic effects of HIV-1 (IIIB) in MT-4 cells; type: functional, cell-based; details: Homo sapiens
Method in brief: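 HIV-1-induced cytopathic effect measured in MT-4 cell cultures. EC50 is the concentration reducing the cytopathic effect by 50%. Cytotoxicity in MT-4 cells was run in parallel.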

CCRF-CEM [8] = experiment: Concentration required to protect CEM cells against Mutant Y188H Strain; type: functional, cell-based; details: Homo sapiens; method in brief: as §2
CCRF-CEM [9] = experiment: Concentration required to protect CEM cells against Mutant Y181C Strain; type: functional, cell-based; details: Homo sapiens; method in brief: as §2
CCRF-CEM [10] = experiment: Concentration required to protect CEM cells against Mutant K103N Strain; type: functional, cell-based; details: Homo sapiens; method in brief: as §2
CCRF-CEM [11] = experiment: Concentration required to protect CEM cells against Mutant L100I Strain; type: functional, cell-based; details: Homo sapiens; method in brief: as §2

Row | SMILES | Ratio (MT4 [1]) | EC50 (MT4 [2]) [µM] | CC50 (MT4 [3]) [µM] | IC50 [4] [µM] | EC50 (MT4 [5]) | EC50 (CCRF-CEM [6]) [µM] | EC50 (MT4 [7]) [µM] | EC50 (CCRF-CEM [8]) [µM] | EC50 (CCRF-CEM [9]) [µM] | EC50 (CCRF-CEM [10]) [µM] | EC50 (CCRF-CEM [11]) [µM]
1 | Oc1nc2cc(Cl)ccc2n1Cc1c(F)cccc1F | >14 | 29.6 | > 424 | 60 | – | – | – | – | – | – | –
2 | O=c1oc2ccc(Cl)cc2n1Cc1c(F)cccc1F | >91 | 3.72 | > 382 | 20 | – | – | – | – | – | – | –
3 | CC(C)c1ccc(Cn2c(O)nc3ccc(Cl)cc32)cc1 | >147 | 2.83 | > 415 | 16.2 | – | – | – | – | – | – | –
4 | Oc1nc2ccc(Cl)cc2n1Cc1c(Cl)cccc1Cl | 83 | 3.79 | 315 | 7.5 | – | – | – | – | – | – | –
5 | Oc1nc2ccc(Cl)cc2n1Cc1cccc2ccccc12 | 57 | 0.87 | 50 | 12.7 | – | – | – | – | – | – | –
6 | Oc1nc2ccc(Cl)cc2n1CC1CCCCC1 | – | – | 9.5 | 50 | Not Active | – | – | – | – | – | –
7 | Oc1nc2ccc(Cl)cc2n1Cc1ccc2ccccc2c1 | >64 | 6.35 | > 405 | 5.2 | – | – | – | – | – | – | –
8 | O=c1[nH]c2ccc(Cl)cc2n1Cc1c(F)cccc1F | >1766 | 0.24 | > 424 | 2.86 | – | 2.9 | 0.24 | > 20 | > 20 | > 20 | 2
9 | Fc1cccc(F)c1C1SCc2nc3ccccc3n21 (configuration not stated) [THIAZOLOBENZIMIDAZOLE] | 45 | 1.1 | 50 | 24.6 | – | 1.73 | 1.39 | 4.16 | 13.8 | 15.6 | 3.12

Reference: ChEMBL document CHEMBL1144429, “Computational strategies in discovering novel non-nucleoside inhibitors of HIV-1 RT” (J Med Chem, 2005)
